Test results from ChEMBL document CHEMBL1158582, “Novel DNA intercalators without basic side chains as efficient antitumor agents: design, synthesis and evaluation of benzo-[c,d]-indol-malononitrile derivatives” (Bioorg Med Chem, 2010).
pIC50: −log10 of the molar value. Activity calls are given as the source filed them. The rule behind the calls is not given here.

Tests used:
[1] = tested on: Nucleic Acid; experiment: Induction of DNA damage-mediated relaxation of Escherichia coli super coiled pBR322 DNA assessed as formation of linear form-3 DNA after 3 hrs under light condition by UV transilluminator; type: nucleic-acid assay
Outline: (§1)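 Supercoiled pBR322 (25 ng/µL) in 20 mM Tris–HCl pH 7.5 with 50 µM compound under light irradiation for 3 h; irradiated DNA alone as control. Products resolved on 1% agarose in 0.5× TAE containing 0.5 µg/mL EB, 80 V, 1.5 h.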

[2] = tested on: SMMC-7721; experiment: Cytotoxicity against human SMMC7721 cells after 48 hrs by MTT assay; type: functional, cell-based; conditions: SMMC-7721, 48 h
Outline: (§2)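 MTT assay, cells incubated 48 h with a range of compound concentrations. MTT (5 mg/mL in PBS) added, 3 h, formazan dissolved in lysis buffer (200 g/L SDS, 50% formamide, pH 4.7), absorbance read at 570 nm. At least three independent experiments; mean percent absorbance plotted against concentration to give IC50.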

[3] = tested on: Nucleic Acid; experiment: Induction of DNA damage-mediated relaxation of Escherichia coli super coiled pBR322 DNA assessed as formation of linear form-3 DNA after 12 hrs under dark condition by UV transilluminator; type: nucleic-acid assay
Outline: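 Supercoiled pBR322 (25 ng/µL) in 20 mM Tris–HCl pH 7.5 with 50 µM compound, 12 h at 4 °C in the dark. Quenched with loading buffer; 1% agarose gel in 0.5× TAE with 0.5 µg/mL EB, 80 V, 1.5 h.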

[4] = tested on: MCF7; experiment: Cytotoxicity against human MCF7 cells after 48 hrs by MTT assay; type: functional, cell-based; conditions: MCF7, 48 h; outline: as §2
[5] = tested on: Nucleic Acid; experiment: Induction of DNA damage-mediated relaxation of Escherichia coli super coiled pBR322 DNA assessed as formation of open circular form-2 DNA after 3 hrs under light condition by UV transilluminator; type: nucleic-acid assay; outline: as §1
[6] = tested on: Nucleic Acid; experiment: Binding affinity to calf thymus DNA assessed as DNA intercalation at 100 uM by UV-visible spectrophotometry; type: nucleic-acid assay; conditions: Bos taurus; 25 uM; in the assay text read “at 25 uM” for “at 100 uM”
Outline: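 UV–vis titration: compound fixed at 25 µM, CT DNA concentration increased; bathochromic shift and hypochromicity taken as the sign of intercalation, isosbestic point followed.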

[7] = tested on: Nucleic Acid; experiment: Binding affinity to calf thymus DNA assessed as increase in DNA viscosity by viscometric titration; type: nucleic-acid assay; conditions: Bos taurus
Outline: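 CT DNA sonicated 10 min and filtered through 0.45 µm membrane; DNA 100 µM. Titrations in an Ubbelohde viscometer in a thermostated bath held at 25 ± 0.1 °C.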

[8] = tested on: Nucleic Acid; experiment: Binding affinity to DNA assessed as decrease in ethidium bromide fluorescence at 5 uM by fluorescence spectroscopy; type: nucleic-acid assay
Outline: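 Fluorescence displacement of ethidium bromide bound to DNA; loss of EB fluorescence taken as displacement by the test agent. Compound alone with DNA measured as a control for the compound's own fluorescence.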

| Structure (SMILES) | Activity [1] | pIC50 [2] | Activity [3] | pIC50 [4] | Activity [5] | Activity [6] | Activity [7] | Activity [8] |
| --- | --- | --- | --- | --- | --- | --- | --- | --- |
| N#CCn1c(=C(C#N)C#N)c2cccc3cccc1c32 | Active | 6.59 | Active | 4.87 | Active | – | – | – |
| C#CCn1c(=C(C#N)C#N)c2cccc3cccc1c32 | Active | 6.14 | Active | 4.90 | Active | Active | Active | Active |
| N#CC(C#N)=c1c2cccc3cccc(c32)n1CCCCl | – | 6.45 | Active | 5.16 | Active | – | – | – |
| C=CCn1c(=C(C#N)C#N)c2cccc3cccc1c32 | Active | 6.76 | Active | 5.33 | Active | – | – | – |
| N#CC(C#N)=c1c2cccc3cccc(c32)n1CCBr | – | 6.68 | Active | 5.27 | Active | – | – | – |
| CC(=O)n1c(=C(C#N)C#N)c2cccc3cccc1c32 | – | 6.94 | Active | 8.52 | Active | Active | – | – |
| N#CC(C#N)=c1c2cccc3cccc(c32)n1C(=O)c1ccccc1 | – | 5.06 | Active | 4.82 | Active | inactive | – | – |
